Reference: BindingDB's records for doi:10.1021/jm00031a021 (Tap Pharmaceuticals, 1994)

Biological target: T1, Gonadotropin-releasing hormone receptor (Rattus norvegicus, UniProt P30969)
T1 sequence (P30969 whole entry): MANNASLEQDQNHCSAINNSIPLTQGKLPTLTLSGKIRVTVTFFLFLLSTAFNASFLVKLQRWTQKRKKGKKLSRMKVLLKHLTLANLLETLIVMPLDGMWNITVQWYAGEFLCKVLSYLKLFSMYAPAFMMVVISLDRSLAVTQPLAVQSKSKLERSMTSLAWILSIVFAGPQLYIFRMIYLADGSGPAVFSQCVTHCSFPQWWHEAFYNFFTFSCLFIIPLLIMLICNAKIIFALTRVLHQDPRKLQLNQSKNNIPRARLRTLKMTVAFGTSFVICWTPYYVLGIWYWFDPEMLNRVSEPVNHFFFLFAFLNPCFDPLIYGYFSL
Assay: Inhibition of the in vitro binding of [125I]-labeled leuprolide to the rat pituitary luteinizing hormone releasing hormone (LHRH) receptor.
Method in brief: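 Rat pituitary LHRH receptor binding with 125I-labeled leuprolide as radioligand. pKI is the negative log of the analogue concentration inhibiting 50% of tracer binding. Compounds tested as TFA salts.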

Ki [nM]	Compound
0.033	CCNC(=O)[C@H]1CCCN1C(=O)[C@H](CCCN=C(N)N)NC(=O)[C@H](CC(C)C)NC(=O)[C@@H](Cc1c[nH]c2ccccc12)NC(=O)[C@H](Cc1ccc(O)cc1)N(C)C(=O)[C@H](CO)NC(=O)[C@H](Cc1c[nH]c2ccccc12)NC(=O)CCc1ccc(F)cc1
0.017	CCNC(=O)[C@H]1CCCN1C(=O)[C@H](CCCN=C(N)N)NC(=O)[C@H](CC(C)C)NC(=O)[C@@H](CCCCNC(=O)c1cccnc1)NC(=O)[C@H](Cc1ccc(O)cc1)N(C)C(=O)[C@H](CO)NC(=O)[C@H](Cc1c[nH]c2ccccc12)NC(=O)CCc1ccc(F)cc1
0.017	CCNC(=O)[C@H]1CCCN1C(=O)[C@H](CCCN=C(N)N)NC(=O)[C@H](CC(C)C)NC(=O)[C@@H](Cc1c[nH]c2ccccc12)NC(=O)[C@H](Cc1ccc(O)cc1)NC(=O)[C@H](CO)NC(=O)C(Cc1cccc2ccccc12)NC(=O)CCc1ccc(F)cc1 (stereo not given in full)
0.02	CCNC(=O)[C@H]1CCCN1C(=O)[C@H](CCCN=C(N)N)NC(=O)[C@H](CC(C)C)NC(=O)[C@@H](CCCCNC(=O)c1cccnc1)NC(=O)[C@H](Cc1ccc(O)cc1)N(C)C(=O)[C@H](CO)NC(=O)[C@H](Cc1c[nH]c2ccccc12)NC(=O)CCc1ccc(F)cc1F
0.02	CCNC(=O)[C@H]1CCCN1C(=O)[C@H](CCCN=C(N)N)NC(=O)[C@H](CC(C)C)NC(=O)[C@@H](CCCCNC(=O)c1cccnc1)NC(=O)[C@H](Cc1ccc(O)cc1)N(C)C(=O)[C@H](CO)NC(=O)[C@H](Cc1c[nH]c2ccccc12)NC(=O)CCc1ccc(Cl)cc1
0.076	CCNC(=O)[C@H]1CCCN1C(=O)[C@H](CCCN=C(N)N)NC(=O)[C@H](CC(C)C)NC(=O)[C@@H](Cc1c[nH]c2ccccc12)NC(=O)[C@H](Cc1ccc(O)cc1)NC(=O)[C@H](CO)NC(=O)[C@H](Cc1c[nH]c2ccccc12)NC(=O)CCc1ccc(Cl)cc1
0.052	CCNC(=O)[C@@H]1CCCN1C(=O)[C@H](CCCN=C(N)N)NC(=O)[C@H](CC(C)C)NC(=O)[C@@H](Cc1c[nH]c2ccccc12)NC(=O)[C@H](Cc1ccc(O)cc1)NC(=O)[C@H](CO)NC(=O)[C@H](Cc1c[nH]c2ccccc12)NC(=O)CCc1ccc(F)c(F)c1
0.275	CCNC(=O)[C@@H]1CCCN1C(=O)[C@H](CCCN=C(N)N)NC(=O)[C@H](CC(C)C)NC(=O)[C@@H](Cc1c[nH]c2ccccc12)NC(=O)[C@H](Cc1ccc(O)cc1)NC(=O)[C@H](CO)NC(=O)[C@H](Cc1c[nH]c2ccccc12)NC(=O)CCc1ccc(C(F)(F)F)cc1
0.537	CC(C)C[C@H](NC(=O)[C@@H](CCCCNC(=O)c1cccnc1)NC(=O)[C@H](Cc1ccc(O)cc1)N(C)C(=O)[C@H](CO)NC(=O)[C@H](Cc1cccc2ccccc12)NC(=O)CCc1ccc(F)cc1)C(=O)N[C@@H](CCCCNC(C)C)C(=O)N1CCC[C@@H]1C(=O)O
0.347	CCNC(=O)[C@H]1CCCN1C(=O)[C@H](CCCN=C(N)N)NC(=O)[C@H](CC(C)C)NC(=O)[C@@H](CCCCNC(=O)c1cccnc1)NC(=O)[C@H](Cc1ccc(O)cc1)NC(=O)[C@H](CO)NC(=O)C(Cc1c[nH]c2ccccc12)NC(=O)CCc1ccc(F)cc1 (stereo not given in full)
17	CCNC(=O)[C@@H]1CCCN1C(=O)[C@H](CCCN=C(N)N)NC(=O)[C@H](CC(C)C)NC(=O)[C@@H](Cc1c[nH]c2ccccc12)NC(=O)[C@H](Cc1ccc(O)cc1)NC(=O)[C@H](CO)NC(=O)[C@H](Cc1c[nH]c2ccccc12)NC(=O)c1cc2ccccc2[nH]1
0.076	CCNC(=O)[C@@H]1CCCN1C(=O)[C@H](CCCN=C(N)N)NC(=O)[C@H](CC(C)C)NC(=O)[C@@H](Cc1c[nH]c2ccccc12)NC(=O)[C@H](Cc1ccc(O)cc1)NC(=O)[C@H](CO)NC(=O)[C@@H](Cc1c[nH]c2ccccc12)NC(=O)c1cc2ccccc2[nH]1
0.017	CCNC(=O)[C@H]1CCCN1C(=O)[C@H](CCCN=C(N)N)NC(=O)[C@H](CC(C)C)NC(=O)[C@@H](Cc1c[nH]c2ccccc12)NC(=O)[C@H](Cc1ccc(O)cc1)NC(=O)[C@H](CO)NC(=O)[C@H](Cc1cccc2ccccc12)NC(=O)CCc1ccc(F)cc1
0.01	CCNC(=O)[C@H]1CCCN1C(=O)[C@H](CCCN=C(N)N)NC(=O)[C@H](CC(C)C)NC(=O)[C@@H](Cc1ccc(O)cc1)NC(=O)[C@@H](Cc1ccc(O)cc1)NC(=O)[C@H](CO)NC(=O)[C@@H](Cc1c[nH]c2ccccc12)NC(=O)CCc1ccc(F)cc1
0.018	CCNC(=O)[C@H]1CCCN1C(=O)[C@H](CCCN=C(N)N)NC(=O)[C@H](CC(C)C)NC(=O)[C@@H](Cc1ccc(Cl)cc1)NC(=O)[C@H](Cc1ccc(O)cc1)NC(=O)[C@H](CO)NC(=O)[C@H](Cc1c[nH]c2ccccc12)NC(=O)CCc1ccc(F)cc1
0.135	CCNC(=O)[C@H]1CCCN1C(=O)[C@H](CCCN=C(N)N)NC(=O)[C@H](CC(C)C)NC(=O)[C@@H](Cc1c[nH]c2ccccc12)NC(=O)[C@H](Cc1ccc(O)cc1)NC(=O)[C@H](CO)N(C)C(=O)[C@H](Cc1c[nH]c2ccccc12)NC(=O)CCc1ccc(F)cc1
0.026	CCNC(=O)[C@H]1CCCN1C(=O)[C@H](CCCN=C(N)N)NC(=O)[C@H](CC(C)C)NC(=O)[C@@H](CCCCNC(=O)c1cccnc1)NC(=O)[C@H](Cc1ccc(O)cc1)N(C)C(=O)[C@H](CO)NC(=O)[C@H](Cc1c[nH]c2ccccc12)NC(=O)CCc1cccc(F)c1
1.35	CCNC(=O)[C@@H]1CCCN1C(=O)[C@H](CCCN=C(N)N)NC(=O)[C@H](CC(C)C)NC(=O)[C@@H](Cc1c[nH]c2ccccc12)NC(=O)[C@H](Cc1ccc(O)cc1)NC(=O)[C@H](CO)NC(=O)[C@H](Cc1c[nH]c2ccccc12)NC(=O)CCc1cccc(F)c1
0.04	CCNC(=O)[C@@H]1CCCN1C(=O)[C@H](CCCN=C(N)N)NC(=O)[C@H](CC(C)C)NC(=O)[C@@H](Cc1c[nH]c2ccccc12)NC(=O)[C@H](Cc1ccc(O)cc1)NC(=O)[C@H](CO)NC(=O)[C@H](Cc1c[nH]c2ccccc12)NC(=O)CCc1ccc(F)cc1F
12.3	CCNC(=O)[C@@H]1CCCN1C(=O)[C@H](CCCN=C(N)N)NC(=O)[C@H](CC(C)C)NC(=O)[C@@H](Cc1c[nH]c2ccccc12)NC(=O)[C@H](Cc1ccc(O)cc1)NC(=O)[C@H](CO)NC(=O)[C@H](Cc1c[nH]c2ccccc12)NC(=O)c1cc2cc(F)ccc2[nH]1
0.023	CCNC(=O)[C@H]1CCCN1C(=O)[C@H](CCCN=C(N)N)NC(=O)[C@H](CC(C)C)NC(=O)[C@@H](CCCCNC(=O)c1cccnc1)NC(=O)[C@H](Cc1ccc(O)cc1)NC(=O)[C@H](CO)NC(=O)[C@H](Cc1c[nH]c2ccccc12)NC(=O)CCc1ccc(F)cc1
0.022	CCNC(=O)[C@@H]1CCCN1C(=O)[C@H](CCCN=C(N)N)NC(=O)[C@H](CC(C)C)NC(=O)[C@@H](Cc1c[nH]c2ccccc12)NC(=O)[C@H](Cc1ccc(O)cc1)NC(=O)[C@H](CO)NC(=O)[C@H](Cc1ccc(O)cc1)NC(=O)CCc1ccc(F)cc1
0.038	CCNC(=O)[C@H]1CCCN1C(=O)[C@H](CCCN=C(N)N)NC(=O)[C@H](CC(C)C)NC(=O)[C@@H](Cc1ccc(O)cc1)NC(=O)[C@@H](Cc1ccc(O)cc1)NC(=O)[C@H](CO)NC(=O)[C@H](Cc1c[nH]c2ccccc12)NC(=O)CCc1ccc(F)cc1
83.2	CCNC(=O)[C@H]1CCCN1C(=O)[C@H](CCCN=C(N)N)NC(=O)[C@H](CC(C)C)NC(=O)[C@@H](Cc1c[nH]c2ccccc12)NC(=O)[C@H](Cc1ccc(O)cc1)NC(=O)[C@H](CO)NC(=O)[C@H](Cc1c[nH]c2ccccc12)NC(=O)[C@@H](N)Cc1ccccc1
0.646	CCNC(=O)[C@@H]1CCCN1C(=O)[C@H](CCCN=C(N)N)NC(=O)[C@H](CC(C)C)NC(=O)[C@@H](Cc1c[nH]c2ccccc12)NC(=O)[C@H](Cc1ccc(O)cc1)NC(=O)[C@H](CO)NC(=O)[C@H](Cc1c[nH]c2ccccc12)NC(=O)Cc1ccc(C(F)(F)F)cc1
